Measured values taken from ChEMBL document CHEMBL5625169, “Development of novel PEX5-PEX14 protein-protein interaction (PPI) inhibitors based on an oxopiperazine template” (Eur J Med Chem, 2023).

How the values were obtained:
[1] = Selectivity index, ratio of EC50 for cytotoxicity against human HepG2 cells assessed as reduction in cell viability to EC50 for antitrypanosomal activity against blood stream form of Trypanosoma brucei Lister 427 MITat 1.2 assessed as parasite growth inhibition; format: toxicity, cell-based; settings: read-out: Ratio EC50
In short: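 Ratio of HepG2 EC50 (µM) to T. b. brucei EC50. Parasites: bloodstream form, 2×10^3/mL, 66 h plus resazurin to 72 h, quadruplicate.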

[2] = system: HepG2; assay: Cytotoxicity against human HepG2 cells assessed as reduction in cell viability incubated for 66 hrs by resazurin staining based analysis; format: functional; settings: HepG2, 66 h
In short: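 HepG2 cells seeded at 5000 per well and grown overnight at 37 °C, 5% CO2. Compounds tested in triplicate at 100 to 3.125 µM (twofold dilutions); hygromycin B as cytotoxic control. After 66 h, resazurin added and plates incubated a further 6 h. Fluorescence background-subtracted and normalised to untreated cells; EC50 from sigmoidal dose-response fit.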

[3] = system: Trypanosoma brucei; assay: Antitrypanosomal activity against blood stream form of Trypanosoma brucei Lister 427 MITat 1.2 assessed as parasite growth inhibition incubated for 66 hrs by resazurin dye based assay; format: functional, organism-based; settings: Lister 427 MITat 1.2, 66 h
In short: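 Bloodstream-form Lister 427 (MITat 1.2) parasites maintained in HMI-11 with 10% FBS at 37 °C, 5% CO2. Twofold serial dilutions, 10 per row, in quadruplicate. Final 2×10^3 parasites/mL, 66 h, then resazurin added and incubated to 72 h. Fluorescence read at ex 530/em 585 nm, background subtracted, untreated wells taken as 100% survival. EC50 from sigmoidal dose-response fit.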

[4] = Inhibition of Trypanosoma brucei biotinylated PEX5 /N-terminal His-tagged PEX14 (19 to 84 residues) protein-protein interaction expressed in Escherichia coli BL21 assessed as inhibition constant by AlphaScreen assay
In short: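 TbPEX14 N-terminal domain (aa 19–84) expressed from pETM-11 in E. coli BL21, Ni-NTA then gel filtration in PBS. AlphaScreen competition with serial inhibitor dilution, other components held constant, quadruplicate. Ki = EC50/(1+[LT]/KdL*T), apparent Kd measured for each condition.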

[5] = target: Tumour suppressor p53/oncoprotein Mdm2 (Homo sapiens, UniProt P04637+Q00987); assay: Binding affinity to MDM2-p53 (unknown origin) protein protein interaction assessed as dissociation constant by fluorescence polarization assay
[6] = target: CREB-binding protein/Histone acetyltransferase p300 (Homo sapiens, UniProt Q09472+Q92793); assay: Binding affinity to p300-CBP (unknown origin) protein protein interaction assessed as dissociation constant by tryptophan fluorescence assay

Sequence of Tumour suppressor p53/oncoprotein Mdm2 (P04637 whole entry): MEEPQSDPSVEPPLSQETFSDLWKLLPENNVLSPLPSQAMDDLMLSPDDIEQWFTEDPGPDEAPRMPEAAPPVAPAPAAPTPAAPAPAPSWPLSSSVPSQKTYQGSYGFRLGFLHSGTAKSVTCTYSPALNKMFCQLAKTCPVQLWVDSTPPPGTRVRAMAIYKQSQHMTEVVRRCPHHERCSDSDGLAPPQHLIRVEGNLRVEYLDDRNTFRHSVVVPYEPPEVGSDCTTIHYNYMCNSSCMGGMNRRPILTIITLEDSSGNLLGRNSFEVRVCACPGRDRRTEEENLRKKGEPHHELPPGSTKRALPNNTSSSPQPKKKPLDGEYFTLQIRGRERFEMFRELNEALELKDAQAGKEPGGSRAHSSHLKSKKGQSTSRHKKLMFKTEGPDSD
Sequence of Tumour suppressor p53/oncoprotein Mdm2 (Q00987 whole entry): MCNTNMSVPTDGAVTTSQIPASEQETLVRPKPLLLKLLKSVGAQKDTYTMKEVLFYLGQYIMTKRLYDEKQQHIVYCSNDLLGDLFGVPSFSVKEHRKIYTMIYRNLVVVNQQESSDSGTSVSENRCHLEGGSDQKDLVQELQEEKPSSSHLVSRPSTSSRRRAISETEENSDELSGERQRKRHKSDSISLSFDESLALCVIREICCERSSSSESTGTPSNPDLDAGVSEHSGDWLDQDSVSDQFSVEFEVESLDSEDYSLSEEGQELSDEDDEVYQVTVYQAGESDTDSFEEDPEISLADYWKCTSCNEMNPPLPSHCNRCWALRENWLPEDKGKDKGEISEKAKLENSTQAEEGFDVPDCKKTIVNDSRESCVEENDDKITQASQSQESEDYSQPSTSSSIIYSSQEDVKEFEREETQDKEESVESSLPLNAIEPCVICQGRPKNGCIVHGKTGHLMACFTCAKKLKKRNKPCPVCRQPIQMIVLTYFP

| SMILES | EC50 [3] [µM] | Kd [5] [µM] | Kd [6] [µM] | selectivity ratio [1] | EC50 [2] [µM] | Ki [4] [µM] |
| --- | --- | --- | --- | --- | --- | --- |
| COC(=O)[C@H](Cc1c[nH]c2ccccc12)N1CC(=O)N[C@@H](Cc2c[nH]c3ccccc23)C1 | 5 |  |  | 3.6 | 17 | 27 |
| CC(=O)OC[C@H](Cc1c[nH]c2ccccc12)N1CC(=O)N[C@@H](Cc2c[nH]c3ccccc23)C1 | 13 |  |  | 1.8 | 29 | 58 |
| O=C1CN(CCc2c[nH]c3ccccc23)C[C@H](Cc2c[nH]c3ccccc23)N1 | 7 |  |  | 1.7 | 12 | 41 |
| COC(=O)[C@H](Cc1c[nH]c2ccccc12)N1CC(=O)N[C@H](C(=O)NCc2ccccc2)C1 | > 100 |  |  |  | > 100 | 494 |
| COC(=O)[C@H](Cc1c[nH]c2ccccc12)N1CC(=O)N[C@H](C(=O)NCc2cccc3ccccc23)C1 | 10 |  |  | 3.2 | 33 | 77 |
| COC(=O)[C@H](Cc1c[nH]c2ccccc12)N1C[C@H](Cc2c[nH]c3ccccc23)NC(=O)C1=O | 29 |  |  | > 3.4 | > 100 | 75 |
| O=C1CN([C@H](CO)Cc2c[nH]c3ccccc23)C[C@H](Cc2c[nH]c3ccccc23)N1 | 14 |  |  | 1.7 | 24 | 48 |
| COC(=O)[C@H](Cc1ccccc1)N1CC(=O)N[C@@H](Cc2c[nH]c3ccccc23)C1 | 13 |  |  | 4.3 | 56 | 73 |
| CC(C)C[C@@H]1NCCN([C@@H](CC(C)C)C(=O)N2CCN([C@@H](CCC(N)=O)C(N)=O)C(=O)[C@@H]2C)C1=O |  |  | 0.53 |  |  |  |
| O=C1CN(C(=O)Cc2c[nH]c3ccccc23)C[C@H](Cc2c[nH]c3ccccc23)N1 | > 100 |  |  |  | > 100 | 195 |

Now from value to molecule, other results behind:

| EC50 [3] [µM] | Kd [5] [µM] | Kd [6] [µM] | SMILES | selectivity ratio [1] | EC50 [2] [µM] | Ki [4] [µM] |
| --- | --- | --- | --- | --- | --- | --- |
| 43 |  |  | COC(=O)[C@H](Cc1ccccc1)N1CCN[C@@H](Cc2c[nH]c3ccccc23)C1=O | > 2.3 | > 100 | 265 |
| 30 |  |  | COC(=O)[C@H](Cc1c[nH]c2ccccc12)N1CCN[C@@H](Cc2c[nH]c3ccccc23)C1=O | > 3.4 | > 100 | 133 |
| 5 |  |  | COC(=O)[C@H](Cc1c[nH]c2ccccc12)N1CCCN[C@@H](Cc2c[nH]c3ccccc23)C1=O | 4.2 | 21 | 53 |
|  | 2.9 |  | CC(C)C[C@@H](C(N)=O)N1CCN(C(=O)[C@H](Cc2c[nH]c3ccccc23)N2CCN[C@@H](Cc3ccccc3)C2=O)[C@@H](Cc2ccccc2)C1=O |  |  |  |
| > 100 |  |  | COC(=O)[C@H](Cc1c[nH]c2ccccc12)N1CCN(C(C)=O)[C@@H](Cc2c[nH]c3ccccc23)C1=O |  | > 100 | 542 |
| > 100 |  |  | NC(=O)[C@H](Cc1c[nH]c2ccccc12)N1CCN[C@@H](Cc2c[nH]c3ccccc23)C1=O |  | > 100 | 288 |
| 29 |  |  | COC(=O)[C@H](Cc1ccccc1)N1CC(=O)N[C@@H](Cc2c[nH]c3ccccc23)C1=O | < 1 | 24 | > 1000 |
| > 100 |  |  | NC(=O)[C@H](Cc1ccccc1)N1CC(=O)N[C@@H](Cc2c[nH]c3ccccc23)C1=O |  | > 100 | > 1000 |
